Rows were chosen to be rich in hits. Some 2.9% of all compounds tested hit in one or more screens of this group.
MEKK2 mut-MEK5 – MEK5 binding signal on mutant MEKK2 PB1, primary screen, biochemical, multiplex bead flow cytometry, Alexa488-MEK5; Alexa488-MEK5 binding to MEKK2 mutant; percent response, % at 10 µM; 0.35% of 290,000 active; in the data active = percent response above about 24%, passing the limit was not always enough
ATG4B inh – ATG4B protease inhibitors, primary screen, biochemical, fluorescence, uHTS; Cysteine protease ATG4B (Homo sapiens), Q9Y4P1; ATG4B cleavage of LC3-PLA2, NBD-HPC fluorescence, 1 h; inhibition, % at 8.33 µM; 0.51% of 340,000 active; AID 504462, 2011; in the data active = inhibition above about 40%
MEKK3 PB1 HTS – modulators of MEKK3-MEK5 PB1 binding, primary screen, biochemical, wildtype MEKK3, multiplex bead flow cytometry, Alexa488-MEK5; Mitogen-activated protein kinase kinase kinase 3 (Homo sapiens), Q99759; 1.4% of 290,000 active; binding response (% of control), % at 10 µM; bead-based flow cytometry, Alexa488-MEK5 binding to MEKK3; actives lie on both sides; 0 = blocked by unlabeled MEK5, 100 = vehicle;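 active = binding response more than 3 SD above or below the average of its plate-row segment, actives on both sides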;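 note: Alexa488 bead fluorescence after subtracting the streptavidin-only scavenger bead signal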
Dynein cargo inh – inhibitors of GR-EGFP nuclear translocation, primary screen, dynein cargo transport inhibitor project, imaging, high-content, 3617.4 mouse cells. test concentration mostly 20 µM; stimulated with dexamethasone, 1 µM; stronger effect = lower value. z-score, hits read low. 0.47% of 220,000 active. AID 1381, 2008;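 active = plate z-score of nuclear minus cytoplasmic receptor signal below a set negative limit, without overly bright fluorescence or cell loss, cut at about -3.5 in these data, passing the limit was not always enough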;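 note: z-score of nuclear minus cytoplasmic ring GR-EGFP intensity difference per well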
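Buffer or medium: Induction medium lacking tetracycline, stripped serum | Also added: Dexamethasone agonist, 1.0 µM final, for 30 min | Timing: 48 h induction, 1 h compound, 30 min dex at 37 °C | Detection: Formaldehyde fixation, Hoechst nuclear stain, 10x automated fluorescence imaging | Measure: Nuclear versus cytoplasmic GR-EGFP signal, averaged per well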
B2AR ag – beta2AR agonists driving receptor internalization, primary screen, cell-based, FAP fluorogen, flow cytometry. Beta-2 adrenergic receptor (Homo sapiens), P07550. 0.43% of 340,000 active. response, % (test concentration not listed). Am2.2-beta2AR cells;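 active = response above a set limit, near 3 SD of response in nonfluorescent compounds, cut at about 42% in these data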
Target sequence (P07550 whole entry, looked up): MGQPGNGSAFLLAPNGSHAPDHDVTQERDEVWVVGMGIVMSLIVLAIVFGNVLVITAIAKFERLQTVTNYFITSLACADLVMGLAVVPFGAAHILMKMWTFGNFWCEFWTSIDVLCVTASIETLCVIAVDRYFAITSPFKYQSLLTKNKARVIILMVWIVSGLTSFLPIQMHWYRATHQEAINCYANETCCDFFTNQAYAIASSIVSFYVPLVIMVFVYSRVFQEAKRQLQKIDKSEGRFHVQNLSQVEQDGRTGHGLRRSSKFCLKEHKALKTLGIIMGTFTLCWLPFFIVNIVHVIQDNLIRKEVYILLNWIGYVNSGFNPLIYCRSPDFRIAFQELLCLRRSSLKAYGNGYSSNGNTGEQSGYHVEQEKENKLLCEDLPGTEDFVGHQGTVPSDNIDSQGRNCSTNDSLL
MEKK2wt PB1 HTS – modulators of MEK5 binding to wildtype MEKK2, primary screen, biochemical, multiplex bead flow cytometry, Alexa488-MEK5; 1.1% of 290,000 active; binding response (% of control), % at 10 µM; Alexa488-MEK5 binding to MEKK2 WT; actives lie on both sides; Mitogen-activated protein kinase kinase kinase 2 (Homo sapiens), Q9Y2U5; in the data active = binding response below about 67% or above about 130%
MEKK2wt confirm – modulators of MEK5 binding to wildtype MEKK2, confirmation, biochemical, single concentration, multiplex bead flow cytometry; shares compounds with MEKK3 PB1 HTS; Alexa488-MEK5 binding to MEKK2 WT; actives lie on both sides; binding response (% of control), % at 10 µM; 2.4% of 5,900 active; AID 1892, 2009; in the data active = binding response below about 16% or above about 210%; inactive = in between
MEKK2mut confirm – mutant MEKK2 PB1-MEK5 binding signal retest – biochemical, single concentration, multiplex bead flow cytometry, confirmation. shares compounds with MEKK3 PB1 HTS. Alexa488-MEK5 binding to MEKK2 mutant. percent response, % at 10 µM. 2% of 5,900 active; in the data active = percent response mostly above about 71%, no sharp cut-off; inactive = mostly below about 38%;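 note: higher means compound restores mutant binding toward wildtype level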
MEKK3-MEK5 inh – MEKK3 wild-type PB1 binding to MEK5, inhibitors, confirmation, biochemical, bead multiplex flow cytometry, single concentration, wildtype | shares compounds with MEKK3 PB1 HTS | Alexa488-MEK5 binding to MEKK3; stronger effect = lower value | binding response (% of control), % at 10 µM | 1.8% of 5,900 active | AID 1894, 2009;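 active = binding response below 72% of control, or above a set upper limit, though filed actives all read lower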;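 note: 100% = DMSO only wells and 0% = binding blocked by excess unlabeled MEK5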
The depositor's hits bear a star; x = not tested or not shown; [ ] = another dose, or the depositor's remark.

SMILES	MEKK2 mut-MEK5	ATG4B inh	MEKK3 PB1 HTS	Dynein cargo inh	B2AR ag	MEKK2wt PB1 HTS	MEKK2wt confirm	MEKK2mut confirm	MEKK3-MEK5 inh
CCOc1cccc2sc(N(CCCN(C)C)C(=O)Cc3ccccc3)nc12	75.0*	-4.1	128.0	-0.278	-1.2	180.0*	133.0	31.0	113.0
Cc1ccc(S(=O)(=O)Nc2ccc(-c3nc4ccc(C)cc4s3)cc2)cc1	0.0	-10.1	151.0*	-0.0605	8.3	107.0	106.0	3.0	105.0
CCc1nc2ccccc2c(C(=O)OCC(=O)NC(=O)c2cccn2C)c1C	-18.0	29.3	67.0*[inhibitor]	-0.0517	-2.0	72.0	101.0	3.0	105.0
O=C1CCCN1CCCNc1ncnc2sccc12	-1.0	-3.0	97.0	0.0758	7.3	96.0	x	x	x
O=C(COC(=O)Cc1ccc(Br)cc1)NCc1ccc2c(c1)OCO2	x	-4.5	x	x	7.4	x	x	x	x
Cc1ccn(CCNC(=O)C2CCC(=O)N(CCc3ccc(Cl)cc3)C2)n1 (stereo not drawn)	11.0	-2.7	110.0	x	-4.0	113.0	x	x	x
CCCCNCC(O)(c1ccc(Cl)cc1)c1ccc(Cl)cc1	21.0	-4.4	119.0	-1.3	16.0	146.0*	105.0	-6.0	84.0
COc1ccc(C(O)Cn2ccsc2=NC(C)=O)cc1 (stereo not drawn)	2.0	4.6	100.0	x	-3.5	99.0	x	x	x
O=C(COC(=O)/C=C/c1cccc(C(F)(F)F)c1)NCc1cccs1	x	3.2	x	x	7.3	x	x	x	x
COC(CNC(=O)c1ccc(CS(=O)(=O)c2c(Cl)cccc2Cl)o1)OC	2.0	-2.7	102.0	x	-3.2	111.0	x	x	x
CCN(CCn1cccn1)C(=O)CCc1nnc(CCc2ccccc2OC)o1	-11.0	-4.4	97.0	-1.2	0.6	90.0	x	x	x
CCOc1cc(CNCc2ccncc2)cc(Br)c1OCc1ccc(F)cc1	22.0	-9.6	108.0	-0.0992	-0.3	142.0*	128.0	22.0	112.0
Nc1c2c(nc3ccc(Br)cc13)N(c1ccccc1)CC2	6.0	10.8	104.0	-0.395	-2.3	117.0	x	x	x
CC(=O)c1c(C)[nH]c(C(=O)OCC(=O)Nc2ccc(Cl)c(S(=O)(=O)N(C)C)c2)c1C	-32.0	-15.5	38.0*[inhibitor]	-0.113	5.3	43.0*[inhibitor]	106.0	10.0	108.0
COCCNC(=O)C(OC(=O)c1ccco1)c1ccccc1OC (stereo not drawn)	6.0	-4.5	123.0*	0.708	-7.8	122.0	100.0	-4.0	98.0
O=C(O)CSCC(=O)Nc1ccc(Cl)cc1C(F)(F)F	3.0	0.2	101.0	0.317	3.3	105.0	x	x	x
COc1ccccc1N1CCN(C(=O)c2ccc3[nH]c4c(c3c2)CCCC4)CC1	1.0	-4.0	145.0*	-1.39	33.5	107.0	97.0	0.0	106.0
Cc1ccc(C)n1-c1cccc(S(=O)(=O)N2CCOCC2)c1	-11.0	-9.9	91.0	1.68	-0.4	93.0	x	x	x

Screening results from PubChem BioAssay.
